Bioassay records (PubChem BioAssay)
Rows were chosen to be rich in hits. Some 1.7% of all compounds tested hit in one or more screens of this group.
Rpn11 inh: Rpn11 (PSMD14) deubiquitinase inhibitors, primary screen, biochemical, fluorescence polarization, uHTS; AID 588493, 2011; human 26S proteasome, Ub4-pepOG fluorescence polarization; 20S core pre-blocked with epoxomicin; calls only at 20 µM; actives 0.59% (n = 360,000); 26S proteasome non-ATPase regulatory subunit 14 (Homo sapiens), O00487;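 active = inhibition at 20 µM, scaled to each plate's controls, above about 33%, limit read from the data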
CSN inh: inhibitors of CSN-mediated cullin deneddylation, primary screen, biochemical, fluorescence polarization, uHTS | Purified CSN, SCF-Nedd8-OG deneddylation | actives 0.38% (n = 360,000) | inhibition, % at 12.5 µM;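 active = pattern-corrected inhibition above about 35%, with an unprinted fluorescence ratio check between 0.5 and 1.5, limit read from the data, passing the limit was not always enough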
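Assay system: HEK293T-derived human Csn5 enzyme; quantity: 0.24 nM enzyme; medium: Tris/NaCl/DTT buffer, pH 7.5; also added: substrate SCFSkp2-Nedd8OG, 10 nM; doses: 12.5 µM compound; schedule: 90 min reaction at room temperature; signal: FP; read-out: % inhibition of substrate cleavage by Csn5; benchmarks: substrate-only high control, full reaction low control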
TPT1 inhibitor: Candida albicans TPT1 enzyme inhibitors, primary screen, biochemical, fluorescence polarization; tRNA 2'-phosphotransferase TPT1 (Candida albicans SC5314); recombinant caTPT1, FP RNA substrate dephosphorylation; inhibition, % at 5 µM; actives 0.81% (n = 300,000); AID 1962, 2009;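 active = inhibition above the mean of all tested compounds plus 3 SD, set per screening campaign, cut at about 24% in these data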
IDE cell inh: human IDE inhibitors in live cells, primary screen, fluorescence polarization, HEK cells, FAbetaB substrate; Insulin-degrading enzyme (Homo sapiens), P14735; actives 0.41% (n = 320,000); inhibition, % at 5.59 µM; FAbetaB cleavage;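 active = percent inhibition above the average of all tested compounds plus 3 SD, set per screening campaign, cut at about 16% in these data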;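 note: IDE supplied by intact live HEK cells; FP after avidin binding of uncleaved biotin substrate so inhibition keeps polarization high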
HNF4A DNA FP: change in binding of human HNF4A to DNA, primary screen, biochemical, fluorescence polarization, FITC-DNA; Hepatocyte nuclear factor 4-alpha (Homo sapiens), P41235; 1 h; activity change, % at 10 µM; actives 0.3% (n = 360,000); AID 1224865, 2016; in the data active = activity change above about 30%, passing the limit was not always enough
IDE cell activ: human IDE activators in live cells, primary screen, fluorescence polarization, HEK cells, FAbeta-B substrate. AID 493087, 2011. activation, % at 5.96 µM. actives 0.073% (n = 340,000). FAbeta-B cleavage; 0% vehicle, 100% cell-free pure enzyme wells;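 active = activation above the mean of all tested compounds plus 3 SD, set per screening campaign, cut at about 17% in these data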
TPT1 inh confirm: Candida albicans TPT1 inhibitors, confirmation, biochemical, fluorescence polarization, triplicate; recombinant caTPT1, RNase T1 coupled; AID 2149, 2009; inhibition, % at 5 µM; shares compounds with TPT1 inhibitor; actives 74% (n = 2,400);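 active = inhibition above the primary screen limit, the mean inhibition of all tested compounds plus 3 SD, cut at about 25% in these data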
RNase T1 counter: RNase T1 inhibitors, counter-screen for TPT1 inhibitor project, biochemical, fluorescence polarization | shares compounds with TPT1 inhibitor | RNase T1 cleavage, 1536-well | actives 83% (n = 2,400) | inhibition, % at 5 µM;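 active = inhibition above the solvent-only control well mean plus 3 SD, limit set per screening run, cut at about 23% in these data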;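 note: inhibitors block cleavage so intact labeled substrate keeps polarization high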
Rpn11 inh conf: Rpn11 (PSMD14) deubiquitinase inhibitors, confirmation, biochemical, fluorescence polarization, single concentration. purified human 26S proteasome, Ub4-pepOG fluorescence polarization; proteasome pretreated with epoxomicin. inhibition, % at 20 µM. actives 29% (n = 1,900). shares compounds with Rpn11 inh
MMP-2 counter: MMP-2 enzyme inhibition, confirmation, counter-screen for RPN11 inhibitor project, biochemical, fluorescence, single concentration | AID 602330, 2012 | actives 4% (n = 1,900) | shares compounds with Rpn11 inh | recombinant MMP-2, FRET peptide cleavage fluorescence | inhibition, % at 20 µM;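 note: human MMP-2 activated beforehand with APMA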
Target sequence (P08253 whole entry, looked up): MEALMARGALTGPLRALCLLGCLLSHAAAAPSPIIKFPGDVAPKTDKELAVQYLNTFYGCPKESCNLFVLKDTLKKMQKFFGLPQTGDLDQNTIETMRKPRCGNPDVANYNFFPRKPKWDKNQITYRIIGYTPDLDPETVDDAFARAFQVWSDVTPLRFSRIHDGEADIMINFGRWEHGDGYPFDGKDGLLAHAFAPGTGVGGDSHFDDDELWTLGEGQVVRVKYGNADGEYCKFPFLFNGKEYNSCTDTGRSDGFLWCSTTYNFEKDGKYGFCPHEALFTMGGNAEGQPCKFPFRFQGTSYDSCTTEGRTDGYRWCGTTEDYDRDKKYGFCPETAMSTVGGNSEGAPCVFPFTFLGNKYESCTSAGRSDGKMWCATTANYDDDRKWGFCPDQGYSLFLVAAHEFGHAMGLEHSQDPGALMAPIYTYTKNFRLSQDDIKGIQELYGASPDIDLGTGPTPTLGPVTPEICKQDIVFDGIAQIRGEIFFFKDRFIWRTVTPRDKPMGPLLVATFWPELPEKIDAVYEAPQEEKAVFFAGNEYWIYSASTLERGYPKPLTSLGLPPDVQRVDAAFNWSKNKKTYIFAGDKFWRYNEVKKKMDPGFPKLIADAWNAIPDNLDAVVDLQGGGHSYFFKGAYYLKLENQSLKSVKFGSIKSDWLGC
Thrombin inh: bovine thrombin protease inhibition, confirmation, counter-screen for Rpn11 inhibitor project, biochemical, fluorescence polarization, single concentration; shares compounds with Rpn11 inh; bovine thrombin cleavage of Ub4-pepOG; inhibition, % at 20 µM; actives 13% (n = 1,900); AID 602333, 2012;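 active = mean inhibition at least 40% at 20 µM, or signal 3 deviations below plate average, so some actives read negative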
Large screens that a line does not name were inactive (follow-up assays come after a bar, where shown). Cut-off read from the data, not from the text of the source, unless noted: active = inhibition above about 40%; inactive = the rest.

Cc1cc(NC(=O)CSc2nc3cc(Cl)ccc3c(=O)n2CC(C)C)no1	none (no result: Rpn11 inh, CSN inh, HNF4A DNA FP, IDE cell activ)
N#Cc1c(-c2ccco2)cc(-c2ccc(F)cc2)nc1N	Rpn11 inh active, TPT1 inhibitor 24.7, HNF4A DNA FP 43.5 | TPT1 inh confirm 29.8 | RNase T1 counter 38.5 | Rpn11 inh conf 49.8 | MMP-2 counter inactive | Thrombin inh inactive
CC(C)(C)C(=O)c1sc2nc(-c3cccs3)cc(C(F)(F)F)c2c1N	none (not shown: Rpn11 inh)
O=C(NN1C(=O)/C(=C/c2ccc(O)c([N+](=O)[O-])c2)SC1=S)c1ccccc1Cl	Rpn11 inh active, TPT1 inhibitor 75.2 | TPT1 inh confirm 55.0 | RNase T1 counter 66.2 | Rpn11 inh conf 51.5 | MMP-2 counter inactive | Thrombin inh 42.2
Cc1cc(C)nc(N/N=C/c2cccc3ccccc23)n1	none
CCOC(=O)CSc1nc2ccccc2n1C(=O)OCC	Rpn11 inh active, TPT1 inhibitor 38.7 | TPT1 inh confirm 37.0 | RNase T1 counter 47.4 | Rpn11 inh conf 51.1 | MMP-2 counter inactive | Thrombin inh inactive
N#CCS(=O)(=O)c1ccccc1	none
COc1ccc(N(CC(=O)NC2CC3CCC2C3)S(=O)(=O)c2ccc(C)cc2)cc1 (configuration not stated)	none
CN(C)c1nc(NCc2ccccc2)nc(SCC(=O)Nc2ccc(Cl)c(Cl)c2)n1	none
